Assay results gathered from unrelated publications.
Compare with care: the assays were run in different laboratories.
Target: Aurora kinase A (AURKA, Homo sapiens, UniProt O14965)
Sequence (O14965 1-403, as in one of the studies): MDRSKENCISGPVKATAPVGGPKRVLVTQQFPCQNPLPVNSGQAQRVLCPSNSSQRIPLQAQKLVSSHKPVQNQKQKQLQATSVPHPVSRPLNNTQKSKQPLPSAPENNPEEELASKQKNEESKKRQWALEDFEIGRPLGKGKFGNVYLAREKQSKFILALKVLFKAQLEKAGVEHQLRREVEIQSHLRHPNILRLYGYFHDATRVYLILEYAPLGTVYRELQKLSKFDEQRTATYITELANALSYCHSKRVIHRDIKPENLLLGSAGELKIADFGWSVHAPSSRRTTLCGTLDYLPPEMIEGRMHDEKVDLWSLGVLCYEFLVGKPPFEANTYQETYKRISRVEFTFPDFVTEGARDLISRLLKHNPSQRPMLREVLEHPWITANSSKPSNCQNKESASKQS

Cc1ccc(Nc2nccc(N(C)c3ccc4c(C)n(C)nc4c3)n2)cc1S(N)(=O)=O
inhibition (enzyme activity; inhibitor; 10 µM): 99%

Cc1c(NC(=O)c2cc(C(N)=O)nc3cc(F)ccc23)c(C(F)(F)F)nn1Cc1ccc(C#N)cc1
remaining binding (cell-free assay; competition with immobilised ligand; 1 µM): 89%

Cc1ccc(NC(=O)c2ccc(C)c(C(F)(F)F)c2)cc1C#Cc1nn(C2CCC(O)CC2)c2ncnc(N)c12 (centres unmarked)
remaining signal (cell-free assay; 10 µM): 64%

Nc1ncnc2occ(-c3ccc(NC(=O)Nc4cc(C(F)(F)F)ccc4F)cc3)c12
remaining activity (enzyme activity; inhibitor; 20 µM): 0.1%

O=C(CSc1nc2nccnc2c(=O)n1CCc1ccccc1)Nc1nccs1
inhibition (enzyme activity; inhibitor; 10 µM): 1%

CCCOc1ccc(OC)c(F)c1C(=O)c1ccc(C(=O)N[C@@H]2CNC[C@H]2NC(=O)c2ccc3[nH]ncc3c2)cc1
remaining activity (enzyme activity; inhibitor; 10 µM): 33%

N#CC1(c2ccccn2)CCN(Cc2cc(C(=O)N3CCCC3)c(=O)n3ccccc23)CC1
remaining binding (cell-free assay; competition with immobilised ligand; 1 µM): 90%

COc1cc2ncnc(Nc3ccc(Oc4ccccc4)c(C)c3C)c2cc1OC
inhibition (enzyme activity; inhibitor; 1 µM): 13%

CC(C)(O)[C@H]1CC[C@H](Nc2ccc3ncc(-c4cccc(C(F)(F)F)c4)n3n2)CC1
remaining activity (enzyme activity; inhibitor; 1 µM): 96.1%

Cc1ccc(C(=O)Nc2ccc(CN3CCN(C)CC3)c(C(F)(F)F)c2)cc1C#Cc1cnc2cccnn12
remaining activity (enzyme activity; inhibitor; 23.5 nM): 97%

COc1cc(-c2cn(C3CCc4c(F)cccc4N(CC(F)(F)F)C3=O)nn2)ccc1-n1cnc(C)c1 (centres unmarked)
remaining binding (cell-free assay; competition with immobilised ligand; 1 µM): 100%

CCN(CC)CCNC(=O)c1c(C)[nH]c(/C=C2\C(=O)Nc3ccc(F)cc32)c1C
remaining activity (enzyme activity; inhibitor; 0.1 µM): 83%

C[C@@H]1CN(c2cc(-c3n[nH]c4ccc(OC5(C)CC5)cc34)ncn2)C[C@H](C)O1
remaining binding (cell-free assay; competition with immobilised ligand; 0.1 µM): 94%

CN1CC(Oc2cnc(C#N)cc2-c2ccn3nc(NC(=O)C4CC4)cc3c2)C1
inhibition (enzyme activity; inhibitor; 1 µM): 6%

Cc1[nH]c(/C=C2\C(=O)Nc3ccc(F)cc32)c(C)c1C(=O)N[C@H]1CCN(C(=O)N(C)C)C1
remaining activity (enzyme activity; inhibitor; 1 µM): 35%

C[C@@H]1CCN(C(=O)CC#N)C[C@@H]1N(C)c1ncnc2[nH]ccc12
remaining signal (cell-free assay; inhibitor; 0.5 µM): 84.1%

Oc1cccc(-c2nc(N3CCOCC3)c3oc4ncccc4c3n2)c1
remaining activity (enzyme activity; inhibitor; 10 µM): 92%

O=C(Nc1cnn(-c2csc(C(=O)NC3COC3)c2)c1)Nc1c(F)cccc1Cl
remaining activity (enzyme activity; inhibitor; 5 µM): 83.1%

CNC(=O)c1cc(Oc2ccc(NC(=O)Nc3ccc(Cl)c(C(F)(F)F)c3)cc2)ccn1
inhibition (enzyme activity; inhibitor; 10 µM): 86%

FC(F)c1nc2ccccc2n1-c1nc(N2CCOCC2)nc(N2CCOCC2)n1
remaining activity (enzyme activity; inhibitor; 10 µM): 99%

COc1cc(/C=C/C(=O)CC(=O)/C=C/c2ccc(O)c(OC)c2)ccc1O
activity vs control (enzyme activity; inhibitor; 1 µM): 85%

CC(C)(C)c1nc(-c2cccc(NS(=O)(=O)c3c(F)cccc3F)c2F)c(-c2ccnc(N)n2)s1
remaining activity (enzyme activity; inhibitor; radiometric; 1 µM): 102%

COc1cc(Nc2cnc(C#N)c(O[C@H](C)CN(C)C)n2)ncc1-c1cnn(C)c1
remaining activity (enzyme activity; inhibitor; radiometric; 1 µM): 84%

CNC(=O)Nc1ccc2c(c1)CC[C@@]21OC(=O)N(CC(=O)N(Cc2ccc(F)cc2)[C@@H](C)C(F)(F)F)C1=O
remaining binding (cell-free assay; competition with immobilised ligand; 1 µM): 80%

CNC(=O)c1ccccc1Nc1cc(Nc2ccc(N3CCOCC3)cc2OC)ncc1C(F)(F)F
inhibition (enzyme activity; inhibitor; 1 µM): > 50%

Cc1nc(Cc2cccc(C(F)(F)F)c2)sc1-c1ccc(C(N)=O)nc1
remaining binding (cell-free assay; competition with immobilised ligand; 1 µM): 100%

O=C1NC(=O)c2cc(Nc3ccc(F)cc3)c(Nc3ccc(F)cc3)cc21
remaining signal (cell-free assay; 0.5 µM): 92.7%

O=C(Nc1cnn(-c2csc(C(=O)NC3COC3)c2)c1)Nc1ccccc1Cl
remaining activity (enzyme activity; inhibitor; 5 µM): 105%

CC(C)(O)c1cncc(-c2nc3ccc(F)cc3n2C2CC2)c1
remaining binding (cell-free assay; competition with immobilised ligand; 1 µM): 94%

COc1cc2nccc(Oc3ccc(NC(=O)c4c5n(n(-c6ccc(F)cc6)c4=O)CCCC5)cc3)c2cc1OC
inhibition (enzyme activity; inhibitor; 0.1 µM): -3%

Cc1cc(NC(=O)c2cccc(S(F)(F)(F)(F)F)c2)cc(-n2ccn3nc(-c4cccnc4)cc23)c1
remaining binding (cell-free assay; competition with immobilised ligand; 1 µM): 84.9%

CCN(CC)CCNC(=O)c1c(C)[nH]c(/C=C2\C(=O)Nc3ccc(F)cc32)c1C
inhibition (enzyme activity; inhibitor; 10 µM): 84%
